# MT stabilizer – stabilizes microtubules in HeLa cells; HeLa tubulin immunostaining HCS, 24 h; share of cells brighter than vehicle mean+2SD; % tubulin-high responders, % at 10 µM; actives 0.83% (n = 200,000); AID 2205;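 active = plate Z-score above 3 for both tubulin-high and condensed-nucleus cell shares, with cell loss under 80%, at 10 µM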;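 note: anti alpha tubulin signal scored within the nucleus-defined area of each cell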
# ABCB1 inh – blocks JC-1 efflux by human ABCB1 transporter. actives 0.067% (n = 190,000). P08183. inhibition, % at 6.6 µM. CCRF-Adr cells, flow cytometry. AID 1326; in the data active = inhibition above about 40%;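 note: 0% = vehicle and 100% = reference inhibitor; higher value means more JC-1 retained so stronger ABCB1 efflux block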
# Autophagy mod – alters autophagy in cells. MEF GFP-LC3 puncta imaging; test concentration mostly 10 µM. calls only at 10 µM (by protocol). actives 0.98% (n = 190,000). AID 463193;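 active = percentage of spot-positive cells more than 3 SD above its plate mean, without a fluorescence outlier flag or 80% toxicity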;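 note: spot-positive cell cutoff set from DMSO-treated cells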
# b-catenin transl – modulators of beta-catenin nuclear translocation. HeLa beta-catenin nuclear translocation, immunofluorescence imaging. actives 0.3% (n = 190,000). nuclear translocation activity, % at 5 µM;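 active = nuclear translocation activity above 50% at 5 µM, with a well cell count of 50 or more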;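 note: per-cell ratio of nuclear to cytoplasmic median beta-catenin stain intensity; plate controls were DMSO negative control for no effect and GSK-3 inhibitor IX positive control for full effect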
#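 Test system: human HeLa cells, native beta-catenin. Compound dosing: 5 µM primary single dose, 0.1% DMSO, 0.02–20 µM confirmation series. Incubation: compound exposure 24 h at 37°C. Detection: beta-catenin immunostaining with DAPI counterstain, 20x imaging, 6 fields/well. Read-out basis: Nuclear/cytoplasmic beta-catenin signal ratio, % activation.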
# ABCG2 inh – human ABCG2 inhibition, ABCB1 as counter-screen; AID 1325; IgMXP3 cells, JC-1 efflux, flow cytometry; inhibition, % at 6.6 µM; actives 0.1% (n = 190,000);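 active = inhibition above 80%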;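 note: 0% = DMSO and 100% = nicardipine control wells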
# Target sequence (Q9UNQ0 whole entry, looked up): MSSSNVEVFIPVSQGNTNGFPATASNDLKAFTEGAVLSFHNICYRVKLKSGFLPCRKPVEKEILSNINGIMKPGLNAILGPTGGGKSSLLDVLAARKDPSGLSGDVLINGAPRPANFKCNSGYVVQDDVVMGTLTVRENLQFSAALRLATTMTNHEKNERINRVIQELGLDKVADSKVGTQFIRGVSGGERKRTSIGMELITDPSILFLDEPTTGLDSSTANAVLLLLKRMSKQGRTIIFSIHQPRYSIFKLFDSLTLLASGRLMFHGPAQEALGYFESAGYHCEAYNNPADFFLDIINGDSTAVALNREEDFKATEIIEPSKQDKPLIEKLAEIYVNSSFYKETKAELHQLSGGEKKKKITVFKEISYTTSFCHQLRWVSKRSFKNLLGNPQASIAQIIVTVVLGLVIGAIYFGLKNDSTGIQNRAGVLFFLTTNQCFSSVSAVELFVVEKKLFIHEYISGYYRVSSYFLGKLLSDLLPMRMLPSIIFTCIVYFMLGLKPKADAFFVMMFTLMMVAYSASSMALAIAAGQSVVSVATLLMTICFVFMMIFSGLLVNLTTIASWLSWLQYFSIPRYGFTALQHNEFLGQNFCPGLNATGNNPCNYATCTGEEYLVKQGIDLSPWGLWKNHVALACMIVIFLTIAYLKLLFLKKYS
#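 Read-out basis: Efflux inhibition in percent versus controls | Test system: ABCG2 IgMXP3 and barcoded ABCB1 CCRF-Adr cell mix | Quantity: 3 million cells/mL in well | Schedule: 10 min at 25 °C | Control set: Nicardipine as high control, DMSO as low control | Reagent: JC-1 as fluorescent efflux pump substrate | Signal: Flow cytometry of retained JC-1 fluorescence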
# Arbovirus anti – blocks arbovirus infection; arbovirus infection cell-based antiviral screen; inhibition, % at 10 µM; actives 0.37% (n = 200,000); in the data active = inhibition above about 30%
# The depositor's hits bear a star; i = inactive; / = no result given; + = active, no number. Hits are enriched below; roughly 2.1% of the tested compounds scored in any of these assays.
SMILES,MT stabilizer,ABCB1 inh,Autophagy mod,b-catenin transl,ABCG2 inh,Arbovirus anti
O=C(Nc1ccccc1)Nc1cc([N+](=O)[O-])ccc1F,6,1,i,-2,11,1
Cn1nc(-c2ccccc2)c2nc3ccccc3nc21,3,2,+,-4,40,-4
O=C(Nc1nccs1)c1c(O)c2cccc3c2n(c1=O)CCC3,3,0,i,1,14,-2
COc1cccc(OCCCn2cc(/C=C3/C(=N)N4C=C(C)SC4=NC3=O)c3ccccc32)c1,3,0,i,2,-3,-5
O=[N+]([O-])c1ccc(/C=C/C2=NN(c3ccccc3)C(c3ccco3)C2)o1 (stereo not given),11,25,+,-2,49,-3
NC(=O)NOCc1ccc(Cl)cc1Cl,6,0,i,0,0,10
O=C(Nc1nc(-c2cccs2)cs1)c1cccc(S(=O)(=O)N2CCCCC2)c1,2,1,i,-1,1,5
O=C1c2ccccc2C(Nc2ccc(S(=O)(=O)N3CCCCC3)cc2)N1c1ccccn1 (stereo not given),7,/,/,4,/,32*
O=C(COc1ncnc2ccccc12)NCC1CCCO1 (stereo not given),3,0,+,-7,2,0
CC1(C)CC(=O)C(CC2=C(O)CC(C)(C)CC2=O)C(=O)C1,4,0,i,1,-1,-5
CC(C)C1C(C#N)=C(N)Oc2n[nH]c(-c3ccc4ccccc4c3)c21 (stereo not given),32*,0,+,-7,0,-23
COc1ccc(S(=O)(=O)Nc2cc3c(cc2C(C)=O)OCO3)cc1,42*,1,i,1,2,-23
COCCN=C1NN=C(c2cc(C)n(CC3CCCO3)c2C)CS1 (stereo not given),3,0,i,-2,13,5
COc1ccc(/C=C2\CCC/C(=C\C=N\N(C)C)C2=O)cc1,20*,0,i,-2,4,0
COc1ccc2c(C)nc(Nc3nc(-c4ccccc4)cc(=O)[nH]3)nc2c1,/,/,/,4,/,/
O=C1NC(=Nc2ccc(F)cc2)CS1,5,-1,+,0,0,10
O=C(COC(=O)c1ccc(NS(=O)(=O)c2cccs2)cc1O)NCc1ccccc1,24*,0,i,76*,2,-5
Cc1[nH]c(=O)c(C#N)c(C)c1Cl,/,/,/,-1,/,/
CCC1C/C(=C\c2cccnc2)C(=O)/C(=C/c2cccnc2)C1 (stereo not given),45*,2,i,-1,7,-31
Cc1cccc(NC(=O)CCN2C(=O)c3ccccc3C2=O)n1,5,0,+,-2,0,3
O=C1NC(c2ccncc2)C(C(=O)c2cccs2)C(O)(C(F)(F)F)N1 (stereo not given),2,0,i,-1,-1,4
COC(=O)CSc1nnc(Cc2cc(=O)[nH]c(=O)[nH]2)n1-c1cccc(OC)c1,4,0,i,-3,1,2
Cc1cc2nnc(SCC(=O)NCc3cccs3)n2c(N)n1,2,0,i,-1,1,6
CC(C)C[C@H](NC(=O)c1nc[nH]c1C(=O)N1CCN(C(=O)OC(C)(C)C)CC1)C(=O)OC(C)(C)C,1,0,i,3,3,32*
O=C(NCc1cccnc1)/C(=C\c1ccc(-c2ccc(Cl)c(Cl)c2)o1)S(=O)(=O)c1ccccc1,35*,1,i,15,3,-41
SMILES,MT stabilizer,ABCB1 inh,Autophagy mod,b-catenin transl,ABCG2 inh,Arbovirus anti
c1ccc(COc2cccc(CNCc3ccccn3)c2)cc1,2,1,i,8,1,5
COc1ccc([N+](=O)[O-])cc1NC(=O)c1ccc(Br)s1,7,1,i,-6,18,-3
CCN(CC)c1ccc(-c2n[nH]c(=S)n2-c2ccccc2)cc1,25*,0,i,4,-1,-17
COc1ccc(N2CCN(C(=O)c3ccc(NS(=O)(=O)c4ccc(F)c(F)c4)cc3)CC2)cc1,2,0,i,0,7,4
CC1(C)c2ccccc2N2CC(=O)N(CC(N)=O)C21C (stereo not given),2,0,i,2,0,4
Cc1[nH]c2ccccc2c1/C=C/c1nc2ccccc2c(=O)[nH]1,/,/,/,1,/,/
Cc1ccc(-c2[nH]ncc2/C=N/n2c(COc3ccccc3)nc3ccccc3c2=O)cc1,4,4,+,1,15,-30
Cc1cc(-c2ccccc2)c2c3c(c(-c4ccccc4)n2n1)c(=O)n(C)c(=O)n3C,2,2,+,-3,5,-9
COc1ccccc1N1CCN(c2ccc([N+](=O)[O-])cc2Cl)CC1,21*,2,i,3,33,3
O=C(/C=C\c1ccco1)Nc1cc([N+](=O)[O-])ccc1F,4,1,i,56*,24,-13
COc1ccccc1NC(=O)COC(=O)/C=C/c1ccc2c(c1)OCO2,2,5,i,1,16,0
C#CCn1c(=NC(=O)c2ccc(S(=O)(=O)N3CCc4ccccc4C3)cc2)sc2cc(S(N)(=O)=O)ccc21,5,-1,+,-2,-3,-31
CCCCNC(=O)OC1CCS(=O)(=O)C1 (stereo not given),3,0,i,-6,0,8
CC(=O)Nc1ccc(C(=O)NCC(=O)OCc2ccccc2F)cc1,3,0,i,4,-1,5
COc1ccc(/C=N/NC(=O)c2ccn[nH]2)cc1COc1ccc([N+](=O)[O-])c(C)c1,/,/,/,1,/,/
N#C/C(=C\c1ccccc1[N+](=O)[O-])c1nc(C2CC2)cs1,3,-1,i,-1,-1,-6
O=c1oc(-c2cccs2)nc2sc3c(c12)CCCC3,2,-1,i,/,-2,34*
COC(=O)c1ccccc1NC(=O)CSc1[nH]c(=O)cc(C)c1C#N,2,1,i,0,6,-3
O=C(Nc1ncc2c(n1)-c1ccccc1CC2)c1cccc(Cl)c1,44*,1,i,/,3,-14
COc1ccc(N=c2oc3c(OC)cccc3cc2C(=O)NCc2ccco2)c(OC)c1,7,1,+,0,5,-26
Cc1nc2c(C(=O)NCc3ccccc3Cl)c[nH]n2c(=O)c1Cl,2,0,i,1,1,22
COC(=O)c1sc(NC(=O)c2cccc([N+](=O)[O-])c2)c(C(N)=O)c1C,3,2,i,-2,34,-35

# Screens (PubChem)
